Values joined by “and” are separate entries in the source; they are usually repeats but may differ in a detail not shown here. Identical values can stand only once. Active and inactive are the calls of the source. No cut-off for these calls is given here.
Experiments:
[1] = target: T1, 5-demethoxyubiquinone hydroxylase, mitochondrial (Homo sapiens) (UniProt Q99807); assay: Inhibition of COQ7 in human BxPC3 cells assessed as DMQ10 accumulation at 10 uM after 1 day by HPLC analysis relative to control; assay type: cell-based; design: scale not given: the % may be the effect or the level left; details: BXPC-3
T1 sequence (whole entry): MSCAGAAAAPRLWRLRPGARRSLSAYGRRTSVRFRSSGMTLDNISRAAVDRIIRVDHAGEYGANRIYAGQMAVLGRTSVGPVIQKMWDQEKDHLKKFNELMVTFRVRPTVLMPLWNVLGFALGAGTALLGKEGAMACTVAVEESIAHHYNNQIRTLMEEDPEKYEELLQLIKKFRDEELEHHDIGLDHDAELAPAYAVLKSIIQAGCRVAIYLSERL
Procedure, shortened: (§1)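 Cells (2 or 4 x 10^5/well) cultured overnight, then exposed 24 hr to compound at 10 µM; DMSO controls. Cells suspended in PBS with 5% K3Fe(CN)6, 0.12 µg UQ9 added as internal standard, quinones extracted in ethanol/n-hexane (2:5). Reverse-phase C18 HPLC, isocratic diisopropyl ether/methanol (1:9), 30 °C, UV 275 nm; DMQ10 at 10.2 min. DMQ10 reported as ng/well and % of total quinone; duplicate wells.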

[2] = target: T1, 5-demethoxyubiquinone hydroxylase, mitochondrial (Homo sapiens); assay: Inhibition of COQ7 in human HeLa cells assessed as DMQ10 accumulation at 10 uM after 1 day by HPLC analysis relative to control; assay type: cell-based; design: scale not given: the % may be the effect or the level left; procedure, shortened: as §1
[3] = target: T1, 5-demethoxyubiquinone hydroxylase, mitochondrial (Homo sapiens); assay: Inhibition of COQ7 in human HeLa cells assessed as DMQ10 accumulation at 20 uM after 2 days by HPLC analysis; assay type: cell-based
Procedure, shortened: (§2)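 HeLa cells cultured overnight, then exposed 48 hr to compound (single 30 µM screen, 10 µM, or graded doses); 0.5-1.0% DMSO controls. Quinones extracted with ethanol/n-hexane after K3Fe(CN)6 oxidation and UQ9 internal standard, then resolved by C18 HPLC with UV at 275 nm. DMQ10 and UQ10 reported as ng/well and DMQ10 as % of total quinone; mean of duplicates.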

[4] = target: T1, 5-demethoxyubiquinone hydroxylase, mitochondrial (Homo sapiens); assay: Inhibition of COQ7 in human HeLa cells assessed as DMQ10 accumulation at 5 uM after 2 days by HPLC analysis; assay type: cell-based; procedure, shortened: as §2
[5] = target: T1, 5-demethoxyubiquinone hydroxylase, mitochondrial (Homo sapiens); assay: Inhibition of COQ7 in human PANC1 cells assessed as DMQ10 accumulation at 10 uM after 1 day by HPLC analysis relative to control; assay type: cell-based; design: scale not given: the % may be the effect or the level left; details: PANC-1; procedure, shortened: as §1
[6] = target: T1, 5-demethoxyubiquinone hydroxylase, mitochondrial (Homo sapiens); assay: Inhibition of COQ7 in human PC3 cells assessed as DMQ10 accumulation at 10 uM after 1 day by HPLC analysis relative to control; assay type: cell-based; design: scale not given: the % may be the effect or the level left; details: PC-3; procedure, shortened: as §1
[7] = target: T1, 5-demethoxyubiquinone hydroxylase, mitochondrial (Homo sapiens); assay: Inhibition of COQ7 in human C3A cells assessed as DMQ10 accumulation at 10 uM after 1 day by HPLC analysis relative to control; assay type: cell-based; design: scale not given: the % may be the effect or the level left; procedure, shortened: as §1
[8] = target: T1, 5-demethoxyubiquinone hydroxylase, mitochondrial (Homo sapiens); assay: Inhibition of COQ7 in human HeLa cells assessed as DMQ10 level per well at 10 uM after 2 days by HPLC analysis; assay type: cell-based; procedure, shortened: as §2
[9] = (§3) Cytotoxicity against human WI38 cells assessed as growth inhibition after 4 days by cell-titer-Glo assay; assay type: cell-based, WI-38; details: WI-38 cells
Procedure, shortened: (§4)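 WI-38 normal fibroblasts grown in DMEM + 10% FBS at 37 °C, 5% CO2. Pre-cultured 24 hr, then exposed to compound at 0-30 µM for 4 days. Viability read by CellTiter-Glo 2.0; GI50 by linear interpolation of concentration-response curves, mean of triplicates.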

[10] = target: T1, 5-demethoxyubiquinone hydroxylase, mitochondrial (Homo sapiens); assay: Inhibition of COQ7 in human HeLa cells assessed as DMQ10 level per well at 10 uM after 2 days by HPLC analysis relative to control; assay type: cell-based; design: scale not given: the % may be the effect or the level left; procedure, shortened: as §2
[11] = target: T1, 5-demethoxyubiquinone hydroxylase, mitochondrial (Homo sapiens); assay: Inhibition of COQ7 in human HeLa cells assessed as UQ10 level per well at 10 uM after 2 days by HPLC analysis; assay type: cell-based; procedure, shortened: as §2
[12] = target: T1, 5-demethoxyubiquinone hydroxylase, mitochondrial (Homo sapiens); assay: Inhibition of COQ7 in human PC3 cells assessed as DMQ10 accumulation at 10 uM after 24 hrs by HPLC analysis relative to control; assay type: cell-based; design: scale not given: the % may be the effect or the level left; details: PC-3; procedure, shortened: as §1
[13] = test system: PC-3; assay: Cytotoxicity against human PC3 cells assessed as growth inhibition after 3 days by cell-titer-Glo assay; assay type: functional; details: PC-3, 72 h
Procedure, shortened: (§5)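 Cells pre-cultured 24 hr, then exposed to a range of compound concentrations for a further 3 days. Viable cells counted by CellTiter-Glo 2.0 luminescence; GI50 obtained by linear interpolation of concentration-response curves, mean of triplicates. Medium: DMEM + 10% FBS for HeLa and PANC-1, EMEM for C3A, F-12K for PC-3; 37 °C, 5% CO2.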

[14] = test system: C3A; assay: Growth inhibition of human C3A cells after 3 days in presence of 10 mM 2-DG by cell-titer-Glo assay; assay type: functional; details: 72 h
Procedure, shortened: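 C3A cells in EMEM + 10% FBS with 10 mM 2-deoxyglucose in the medium to block glycolysis. Pre-cultured 24 hr, then exposed to graded compound concentrations for 3 further days. Viable cells quantified by CellTiter-Glo 2.0; GI50 by linear interpolation, mean of triplicates.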

[15] = test system: HeLa; assay: Growth inhibition of human HeLa cells assessed as growth inhibition after 3 days by cell-titer-Glo assay; assay type: functional; details: 72 h; procedure, shortened: as §5
[16] = test system: WI-38; assay: as §3; assay type: cell-based; details: wi-38, 96 h, 96 h; procedure, shortened: as §4
[17] = target: T1, 5-demethoxyubiquinone hydroxylase, mitochondrial (Homo sapiens); assay: Inhibition of COQ7 in human PANC1 cells assessed as DMQ10 accumulation at 10 uM after 24 hrs by HPLC analysis relative to control; assay type: cell-based; design: scale not given: the % may be the effect or the level left; details: PANC-1; procedure, shortened: as §1
[18] = test system: C3A; assay: Antiproliferative activity against human C3A cells at 10 uM assessed as increase in cell death incubated for 24 hrs and measured after 3 days
[19] = test system: PANC-1; assay: Growth inhibition of human PANC1 cells after 3 days by cell-titer-Glo assay; assay type: functional; details: PANC-1, 72 h; procedure, shortened: as §5
[20] = test system: C3A; assay: Growth inhibition of human C3A cells assessed as growth inhibition after 3 days by cell-titer-Glo assay; assay type: functional; details: 72 h; procedure, shortened: as §5
[21] = target: T1, 5-demethoxyubiquinone hydroxylase, mitochondrial (Homo sapiens); assay: Inhibition of COQ7 in human HeLa cells assessed as DMQ10 accumulation at 30 uM after 2 days by HPLC analysis relative to control; assay type: cell-based; design: scale not given: the % may be the effect or the level left; procedure, shortened: as §2
[22] = target: T1, 5-demethoxyubiquinone hydroxylase, mitochondrial (Homo sapiens); assay: Inhibition of COQ7 in human HeLa cells assessed as DMQ10 accumulation at 10 uM after 2 days by HPLC analysis relative to control; assay type: cell-based; design: scale not given: the % may be the effect or the level left; procedure, shortened: as §2
[23] = target: T1, 5-demethoxyubiquinone hydroxylase, mitochondrial (Homo sapiens); assay: Inhibition of COQ7 in human C3A cells assessed as DMQ10 level per well at 10 uM after 1 day by HPLC analysis (reference value: 7.4 ng); assay type: cell-based; procedure, shortened: as §1
[24] = target: T1, 5-demethoxyubiquinone hydroxylase, mitochondrial (Homo sapiens); assay: Inhibition of COQ7 in human HeLa cells assessed as DMQ10 level per well at 10 uM after 1 day by HPLC analysis (reference value: 6.8 ng); assay type: cell-based; procedure, shortened: as §1

| Compound | Activity [8] | GI50 at 96 h [9] | Activity [10] | Activity [11] | further results |
| --- | --- | --- | --- | --- | --- |
| Oc1c(I)cc(Cl)c2cccnc12 |  |  |  |  | Activity [1]: < 5%; Activity [2]: > 20%; Activity [3]: inactive; Activity [4]: Active; Activity [5]: < 5%; Activity [6]: < 5%; Activity [7]: > 20% |
| Oc1cc(-c2ccccc2)nn1-c1ccncc1 | 0 ng | > 30 µM | 0% | 33.7 ng |  |
| Cc1ccc(-n2nc(-c3ccccc3)cc2O)nc1 | 7.3 ng |  | 32.2% | 15.4 ng | Activity [12]: 14%; GI50 [13]: > 12 µM; GI50 [14]: 20.2 µM; GI50 [15]: > 12 µM; GI50 [16]: 26.3 µM and > 12 µM; Activity [17]: 8.7%; Activity [18]: inactive; GI50 [19]: > 12 µM; GI50 [20]: 18.5 µM |
| Oc1cc(CCc2ccccc2)nn1-c1ccccn1 | 9.3 ng | 9.6 µM | 51.4% | 8.8 ng |  |
| Oc1cc(-c2ccccc2)nn1-c1ccccn1 | 1.3 ng | 20.8 µM | 7.1% | 17.1 ng | Activity [21]: > 30%; Activity [22]: 19.3% |
| Oc1cc(-c2ccccc2)nn1-c1cccnc1 | 0 ng | > 30 µM | 0% | 23.7 ng |  |
| CS(=O)(=O)c1ccc(-n2nc(-c3ccccc3)cc2O)nc1 | 2.2 ng | > 30 µM | 11% | 17.8 ng |  |
| Oc1cc(-c2ccccc2)nn1-c1ncccc1Cl | 0 ng | > 30 µM | 0% | 20.7 ng |  |
| Oc1cc(CC2CCCCC2)nn1-c1ccccn1 | 6.6 ng | 17.5 µM | 42.9% | 8.8 ng |  |
| Clc1cc(-c2ccccc2)nn1-c1ccccn1 | 0 ng | > 30 µM | 0% | 35.7 ng |  |
| Oc1cc(-c2ccccc2)nn1-c1cc(Cl)ccn1 | 0 ng | > 30 µM | 0% | 22.7 ng |  |
| Oc1cc(-c2ccccc2)nn1-c1ccc(C(F)(F)F)cn1 | 9.2 ng | 9.4 µM | 49.5% | 9.4 ng |  |
| Oc1cc(-c2ccccc2)nn1-c1ccccc1 | 0 ng | > 30 µM | 0% | 28.5 ng |  |
| COc1ccc(-n2nc(-c3ccccc3)cc2O)nc1 | 0 ng | 25.4 µM | 0% | 6.7 ng |  |
| Oc1cc(C2CCCC2)nn1-c1ccccn1 | 5.8 ng | 12.7 µM | 32.4% | 12.1 ng |  |
| Nc1ccc(-n2nc(-c3ccccc3)cc2O)nc1 | 2.6 ng | > 30 µM | 10% | 23.4 ng |  |
| Oc1cc(C2CCC2)nn1-c1ccccn1 | 0 ng | 25 µM | 0% | 24.4 ng |  |
| Oc1cc(-c2ccccc2)nn1-c1ccc(F)cn1 | 1.8 ng | 28.9 µM | 10.8% | 14.8 ng |  |
| Oc1cc(C2CCCCC2)nn1-c1ccccn1 | 5.5 ng | 9.1 µM | 20.7% | 5.9 ng |  |
| Oc1cc(-c2ccccc2)nn1-c1ccc(Cl)cn1 | 13.2 ng | 19 µM | 52% | 12.2 ng | Activity [12]: 27.6%; GI50 [13]: > 12 µM; Activity [23]: 7.8 ng; Activity [24]: 7.9 ng; GI50 [14]: 6.1 µM; GI50 [15]: > 12 µM; GI50 [16]: 19 µM; Activity [17]: 11.4%; Activity [18]: inactive; GI50 [19]: > 12 µM; GI50 [20]: 9 µM |

Source: ChEMBL document CHEMBL4613220, “Identification of small molecule inhibitors of human COQ7” (Bioorg Med Chem, 2020)
